Experimental data from ChEMBL document CHEMBL3045743, “Synthesis and herbicidal activity of isoindoline-1,3-dione substituted benzoxazinone derivatives containing a carboxylic ester group” (J Agric Food Chem, 2009).

Tests used:
[1] = test system: Abutilon theophrasti; experiment: Pre-emergence herbicidal activity against Abutilon theophrasti (velvetleaf) assessed as growth inhibition at 7.5 g.a.i./ha applied 24 hr after seeds were sown measured after 15 days; type: functional; details: read-out: GI
Method in brief: (§1)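 Weeds sown 5 mm deep in pots of greenhouse clay soil (pH 6.5, 37.5% clay, CEC 12.9 cmol/kg) and grown at 22-25 °C. Water-diluted formulation was applied pre-emergence 24 h after sowing. Untreated and DMF solvent controls were included. Growth inhibition was visually rated in % against untreated controls after 15 days, as the mean of triplicates.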

[2] = test system: Glycine max; experiment: Phytotoxicity against Glycine max (soybean) assessed as growth inhibition at 37.5 g.a.i/ha pre-emergent application measured after 15 days by greenhouse crop selectivity assay; type: organism-based; details: in vivo, other, 360 h
Method in brief: (§2)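 Pre-emergence greenhouse crop selectivity test on pot-grown plants in clay soil (pH 6.5, 1.7% organic matter, 37.5% clay, CEC 12.9 cmol/kg). Stock solutions were diluted with water and applied at 300, 150, 75 or 37.5 g a.i./ha, in triplicate. After 15 days, phytotoxicity was scored visually against untreated controls as % crop growth inhibition, averaged over the triplicates.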

[3] = Phytotoxicity against Triticum aestivum (wheat) assessed as growth inhibition at 300 g.a.i/ha pre-emergent application measured after 15 days by greenhouse crop selectivity assay; type: organism-based; details: in vivo, read-out: GI; method in brief: as §2
[4] = test system: Arachis hypogaea; experiment: Phytotoxicity against Arachis hypogaea (peanut) assessed as growth inhibition at 150 g.a.i/ha pre-emergent application measured after 15 days by greenhouse crop selectivity assay; type: organism-based; details: in vivo, other, 360 h; method in brief: as §2
[5] = test system: Digitaria sanguinalis; experiment: Pre-emergence herbicidal activity against Digitaria sanguinalis (hairy crabgrass) assessed as growth inhibition at 15 g.a.i./ha applied 24 hr after seeds were sown measured after 15 days; type: functional; details: read-out: GI; method in brief: as §1
[6] = test system: Zea mays; experiment: Phytotoxicity against Zea mays (maize) assessed as growth inhibition at 150 g.a.i/ha pre-emergent application measured after 15 days by greenhouse crop selectivity assay; type: organism-based; details: in vivo, other, 360 h; method in brief: as §2
[7] = test system: Gossypium; experiment: Phytotoxicity against Gossypium (cotton) assessed as growth inhibition at 37.5 g.a.i/ha pre-emergent application measured after 15 days by greenhouse crop selectivity assay; type: organism-based; details: in vivo, other, 360 h; method in brief: as §2
[8] = test system: Setaria viridis; experiment: Pre-emergence herbicidal activity against Setaria viridis (green foxtail) assessed as growth inhibition at 75 g.a.i./ha applied 24 hr after seeds were sown measured after 15 days; type: functional; details: read-out: GI
Method in brief: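 Preliminary pre-emergence screen at a single rate of 75 g a.i./ha. Stock diluted with water and sprayed on greenhouse pots 24 h after seeds were sown 5 mm deep in clay soil (pH 6.5, 1.7% organic matter); grown at 22-25 °C. Untreated and DMF solvent controls included; triplicate. Visual % growth inhibition vs untreated after 15 days, averaged and banded (>80% top band).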

[9] = test system: Glycine max; experiment: Phytotoxicity against Glycine max (soybean) assessed as growth inhibition at 300 g.a.i/ha pre-emergent application measured after 15 days by greenhouse crop selectivity assay; type: organism-based; details: in vivo, other, 360 h; method in brief: as §2
[10] = test system: Glycine max; experiment: Phytotoxicity against Glycine max (soybean) assessed as growth inhibition at 7.5 to 60 g.a.i/ha post-emergent application measured after 15 days by greenhouse crop selectivity assay; type: organism-based; details: in vivo, other, 360 h
Method in brief: (§3)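 Postemergence crop selectivity test on pot-grown plants in a greenhouse, in clay soil (pH 6.5, 1.7% organic matter, CEC 12.9 cmol/kg). Stock was diluted with water and sprayed at 60, 30, 15 or 7.5 g a.i./ha, in triplicate. Growth inhibition was rated visually against untreated controls after 15 days and given as the triplicate mean percentage.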

[11] = test system: Amaranthus; experiment: Pre-emergence herbicidal activity against Amaranthus ascendens assessed as growth inhibition at 75 g.a.i./ha applied 24 hr after seeds were sown measured after 15 days; type: functional; details: read-out: GI; method in brief: as §1
[12] = test system: Amaranthus spinosus; experiment: Pre-emergence herbicidal activity against Amaranthus spinosus assessed as growth inhibition at 37.5 g.a.i./ha applied 24 hr after seeds were sown measured after 15 days; type: functional; details: read-out: GI; method in brief: as §1
[13] = test system: Amaranthus spinosus; experiment: Pre-emergence herbicidal activity against Amaranthus spinosus assessed as growth inhibition at 7.5 g.a.i./ha applied 24 hr after seeds were sown measured after 15 days; type: functional; details: read-out: GI; method in brief: as §1
[14] = test system: Echinochloa crus-galli; experiment: Pre-emergence herbicidal activity against Echinochloa crus-galli (barnyard grass) assessed as growth inhibition at 37.5 g.a.i./ha applied 24 hr after seeds were sown measured after 15 days; type: functional; details: read-out: GI; method in brief: as §1
[15] = test system: Amaranthus; experiment: Post-emergence herbicidal activity against Amaranthus ascendens assessed as growth inhibition at 75 g.a.i./ha applied at two-leaf stage measured after 15 days; type: functional; details: 360 h, read-out: GI
Method in brief: (§4)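 Pot-grown weeds sown 5 mm deep in greenhouse clay soil (pH 6.5, 1.7% organic matter, CEC 12.9 cmol/kg) at 22-25 °C. Stock diluted with water and sprayed post-emergence: dicots at 2-leaf stage, monocots at 1-leaf stage. Untreated and DMF solvent controls were included. % growth inhibition was scored visually versus untreated controls after 15 days. Triplicates averaged.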

[16] = test system: Chenopodium album; experiment: Pre-emergence herbicidal activity against Chenopodium album assessed as growth inhibition at 7.5 g.a.i./ha applied 24 hr after seeds were sown measured after 15 days; type: functional; details: read-out: GI; method in brief: as §1
[17] = Phytotoxicity against Oryza sativa (rice) assessed as growth inhibition at 300 g.a.i/ha pre-emergent application measured after 15 days by greenhouse crop selectivity assay; type: organism-based, L.; details: in vivo, read-out: GI; method in brief: as §2
[18] = test system: Echinochloa crus-galli; experiment: Pre-emergence herbicidal activity against Echinochloa crus-galli (barnyard grass) assessed as growth inhibition at 7.5 g.a.i./ha applied 24 hr after seeds were sown measured after 15 days; type: functional; details: read-out: GI; method in brief: as §1
[19] = test system: Echinochloa crus-galli; experiment: Pre-emergence herbicidal activity against Echinochloa crus-galli (barnyard grass) assessed as growth inhibition at 15 g.a.i./ha applied 24 hr after seeds were sown measured after 15 days; type: functional; details: read-out: GI; method in brief: as §1
[20] = test system: Echinochloa crus-galli; experiment: Post-emergence herbicidal activity against Echinochloa crus-galli (barnyard grass) assessed as growth inhibition at 7.5 g.a.i./ha applied at one-leaf stage measured after 15 days; type: functional; details: 360 h, read-out: GI; method in brief: as §4
[21] = test system: Amaranthus spinosus; experiment: Post-emergence herbicidal activity against Amaranthus spinosus assessed as growth inhibition at 37.5 g.a.i./ha applied at two-leaf stage measured after 15 days; type: functional; details: 360 h, read-out: GI; method in brief: as §4
[22] = test system: Digitaria sanguinalis; experiment: Pre-emergence herbicidal activity against Digitaria sanguinalis (hairy crabgrass) assessed as growth inhibition at 37.5 g.a.i./ha applied 24 hr after seeds were sown measured after 15 days; type: functional; details: read-out: GI; method in brief: as §1
[23] = test system: Zea mays; experiment: Phytotoxicity against Zea mays (maize) assessed as growth inhibition at 75 g.a.i/ha pre-emergent application measured after 15 days by greenhouse crop selectivity assay; type: organism-based; details: in vivo, other, 360 h; method in brief: as §2
[24] = test system: Setaria viridis; experiment: Post-emergence herbicidal activity against Setaria viridis (green foxtail) assessed as growth inhibition at 7.5 g.a.i./ha applied at one-leaf stage measured after 15 days; type: functional; details: 360 h, read-out: GI; method in brief: as §4
[25] = test system: Zea mays; experiment: Phytotoxicity against Zea mays (maize) assessed as growth inhibition at 7.5 to 60 g.a.i/ha post-emergent application measured after 15 days by greenhouse crop selectivity assay; type: organism-based; details: in vivo, other, 360 h; method in brief: as §3
[26] = test system: Amaranthus spinosus; experiment: Pre-emergence herbicidal activity against Amaranthus spinosus assessed as growth inhibition at 15 g.a.i./ha applied 24 hr after seeds were sown measured after 15 days; type: functional; details: read-out: GI; method in brief: as §1
[27] = test system: Digitaria sanguinalis; experiment: Post-emergence herbicidal activity against Digitaria sanguinalis (hairy crabgrass) assessed as growth inhibition at 7.5 g.a.i./ha applied at one-leaf stage measured after 15 days; type: functional; details: 360 h, read-out: GI; method in brief: as §4
[28] = Phytotoxicity against Triticum aestivum (wheat) assessed as growth inhibition at 150 g.a.i/ha pre-emergent application measured after 15 days by greenhouse crop selectivity assay; type: organism-based; details: in vivo, 150 g.a.i/ha, read-out: GI; method in brief: as §2

Compound | inhibition of growth at 7.5 g/ha [1] | growth inhibition (GI) [2] | inhibition at 360 h [3] | growth inhibition (GI) [4] | inhibition of growth at 15 g/ha [5] | growth inhibition (GI) [7] | inhibition of growth at 75 g/ha [8] | Activity [10] | inhibition of growth at 75 g/ha [11] | inhibition of growth at 37.5 g/ha [12] | inhibition of growth at 7.5 g/ha [13] | inhibition of growth at 37.5 g/ha [14] | inhibition of growth at 75 g/ha [15] | inhibition of growth at 7.5 g/ha [16] | inhibition at 360 h [17] | inhibition of growth at 7.5 g/ha [18] | inhibition of growth at 15 g/ha [19] | inhibition of growth at 7.5 g/ha [20] | inhibition of growth at 37.5 g/ha [21] | inhibition of growth at 37.5 g/ha [22] | also measured
CCOC(=O)C(CC)N1C(=O)C(C)Oc2cc(F)c(N3C(=O)C4=C(CCCC4)C3=O)cc21 (stereo not drawn) | 0% | Not Active | > 10% | Not Active | 0% | Not Active | > 80% | Toxic | > 80% | 100% | 100% | 0% | > 80% | 100% | > 10% | 0% | 0% | 0% | 100% | 0% | growth inhibition (GI) [6]: Not Active; growth inhibition (GI) [9]: Not Active; growth inhibition (GI) [23]: Not Active; inhibition of growth at 7.5 g/ha [24]: 20%; Activity [25]: Toxic; inhibition of growth at 15 g/ha [26]: 100%; inhibition of growth at 7.5 g/ha [27]: 40%
C#CCN1C(=O)COc2cc(F)c(N3C(=O)C4=C(CCCC4)C3=O)cc21 [FLUMIOXAZIN] | 50% | Not Active | > 10% | Not Active | 50% | Not Active | > 80% | Toxic | > 80% | 100% | 100% | 70% | > 80% | 100% | > 10% | 0% | 50% | 50% | 100% | 80% | inhibition at 360 h [28]: > 10%; inhibition of growth at 7.5 g/ha [24]: 80%; Activity [25]: Toxic; inhibition of growth at 15 g/ha [26]: 100%; inhibition of growth at 7.5 g/ha [27]: 80%
COC(=O)C(C)N1C(=O)C(C)Oc2cc(F)c(N3C(=O)C4=C(CCCC4)C3=O)cc21 (stereo not drawn) | 50% | Not Active | > 10% | Not Active | 10% | Not Active | > 80% | Toxic | > 80% | 100% | 100% | 80% | > 80% | 100% | > 10% | 0% | 10% | 10% | 100% | 50% | growth inhibition (GI) [6]: Not Active; growth inhibition (GI) [9]: Not Active; growth inhibition (GI) [23]: Not Active; inhibition at 360 h [28]: > 10%; inhibition of growth at 7.5 g/ha [24]: 10%; Activity [25]: Toxic; inhibition of growth at 15 g/ha [26]: 100%; inhibition of growth at 7.5 g/ha [27]: 10%
CCOC(=O)C(C)N1C(=O)C(C)Oc2cc(F)c(N3C(=O)C4=C(CCCC4)C3=O)cc21 (stereo not drawn) | 0% | Not Active | > 10% | Not Active | 40% | Not Active | > 80% | Toxic | > 80% | 100% | 90% | 30% | > 80% | 100% | > 10% | 0% | 10% | 10% | 100% | 80% | growth inhibition (GI) [6]: Not Active; growth inhibition (GI) [9]: Not Active; growth inhibition (GI) [23]: Not Active; inhibition at 360 h [28]: > 10%; inhibition of growth at 7.5 g/ha [24]: 20%; Activity [25]: Toxic; inhibition of growth at 15 g/ha [26]: 95%; inhibition of growth at 7.5 g/ha [27]: 20%
